Experimental data from ChEMBL document CHEMBL4041494, “Simple synthesis of endophenazine G and other phenazines and their evaluation as anti-methicillin-resistant Staphylococcus aureus agents” (Eur J Med Chem, 2017).
≈ marks a conversion by molar mass, not a printed value. Calls of active or inactive are those of the source. No cut-off for these calls is given here.

What was measured:
Staphylococcus aureus [1] = assay: Antibacterial activity against methicillin-resistant Staphylococcus aureus LAC JE2 after 24 hrs by broth microdilution assay; assay type: functional; settings: LAC JE2, 24 h
How it was run: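 Broth microdilution per ASM Clinical Microbiology Procedures Handbook (3rd ed.). Compound stock at pH 7, serial 2-fold dilutions in cation-adjusted Mueller Hinton II broth with 5% DMSO. Inoculum from direct colony suspension at 0.5 McFarland, 10 ul per well. Static incubation at 37°C for 24 h. MIC is the lowest concentration with no visible growth. Vancomycin positive control, medium-only negative control.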

Staphylococcus aureus [2] = assay: Antibacterial activity against methicillin-resistant Staphylococcus aureus after 24 hrs by broth microdilution assay
HaCaT = assay: Cytotoxicity against human HaCaT cells assessed as reduction in cell viability by CellTiter blue assay; assay type: cell-based
How it was run: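 HaCaT keratinocytes. Compound dissolved in 2:3 NaOH (0.01 M)/DMSO, diluted in DMEM with 10% FBS and 1% penicillin-streptomycin to 4 mM top concentration (3% DMSO), then serially diluted in DMEM. Viability read by CellTiter-Blue, following resazurin absorbance change on a spectrophotometer. Absorbance plotted against concentration and IC50 calculated.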

Equus caballus = species: Equus caballus; assay: Induction of equine heart cytochrome-c reduction at 25 to 100 uM measured for 900 sec at 30 sec time interval in presence of NADPH by photospectrometric method; assay type: functional
How it was run: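 Compound stock 10 mM in 95% DMSO/5% 0.1 M NaOH, diluted in DPBS to 200 μM and serially diluted, keeping 5% DMSO/NaOH. NADPH 100 μM, then cytochrome c 20 μM added. Absorbance at 550 nm read, with 700 nm as baseline correction. Controls: cyt-c alone, cyt-c plus NADPH, and buffer alone.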

Staphylococcus aureus [3] = assay: Bacteriostatic activity against methicillin-resistant Staphylococcus aureus LAC JE2 at 10 times MIC by serial dilution method; assay type: functional
How it was run: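 Overnight culture diluted 1:1000 into fresh CAMHB and grown 2 h at 37°C with agitation. 1-ml aliquots then treated with 10X MIC of compound. Samples taken every 2 h, and viability counted by serial dilution and plating on tryptic soy agar.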

[4] = Induction of ROS generation by HPF staining based flow cytometry
Staphylococcus aureus [5] = assay: Induction of membrane disruption in methicillin-resistant Staphylococcus aureus LAC JE2 at 1 to 10 times MIC by propidium iodide staining based confocal microscopic method; assay type: functional
[6] = Induction of ROS generation at 0.11 to 0.55 mM measured for 500 sec at 30 sec time interval in presence of NADPH by ABDA staining based photospectrometric method
How it was run: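 Compound 10 mM in 95% DMSO/5% 0.1 M NaOH, serially diluted keeping 5% DMSO/NaOH in DPBS. NADPH 100 μM and ABDA 5 μM final added. Superoxide followed as ABDA decay at 479 nm. Triplicate per concentration. Controls: ABDA alone in buffer, and buffer alone.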

Staphylococcus aureus [7] = assay: Induction of membrane disruption in methicillin-resistant Staphylococcus aureus LAC JE2 at 1 to 10 times MIC measured at 15 mins interval for 4 hrs by propidium iodide staining based fluorescence assay; assay type: functional
How it was run: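 S. aureus JE2 resuspended in PBS to OD600 1.0 and treated with 1X, 2X or 10X MIC. Propidium iodide fluorescence (RFU) read in a plate reader every 15 min for 4 h.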

With `O=C(O)c1cccc2nc3cccc(Cl)c3nc12` as the compound, how does the MIC (Staphylococcus aureus [1]) read?
Its MIC is 16 µg/mL (≈ 61.9 µM).

Which MIC (Staphylococcus aureus [2]) does the source give for `COC(=O)c1cccc2nc3ccccc3nc12` here?
The MIC was 128 µg/mL (≈ 537 µM).

Which MIC (Staphylococcus aureus [1]) does the source give for `CC(C)(O)/C=C/c1cccc2nc3c(C(=O)O)cccc3nc12` here?
The MIC was 128 µg/mL (≈ 415 µM).

Which MIC (Staphylococcus aureus [1]) does the source give for `O=C(O)c1cccc2nc3cccc(Br)c3nc12` here?
The MIC was 32 µg/mL (≈ 106 µM).

What about the IC50 (HaCaT) of the same compound?
The IC50 was 345 µM.

For `CC(C)(O)/C=C/c1cccc2nc3cccc(C(=O)O)c3nc12`, which MIC (Staphylococcus aureus [1]) is on record?
Its MIC is 32 µg/mL (≈ 104 µM).

What about the Activity (Equus caballus) of the same compound?
The Activity was “Active”.

And the Activity (Staphylococcus aureus [3])?
Its Activity is “Active”.

And the Activity [4]?
Its Activity is “inactive”.

And the IC50 (HaCaT)?
The IC50 was 306 µM.

What about the Activity (Staphylococcus aureus [5]) of the same compound?
Its Activity is “inactive”.

What about the Activity [6] of the same compound?
The Activity was “inactive”.

What about the Activity (Staphylococcus aureus [7]) of the same compound?
Its Activity is “inactive”.

Which MIC (Staphylococcus aureus [2]) does the source give for `NC(=O)c1cccc2nc3ccccc3nc12` here?
Its MIC is 64 µg/mL (≈ 287 µM).

With `COC(=O)c1cccc2nc3cccc(C)c3nc12` as the compound, how does the MIC (Staphylococcus aureus [1]) read?
Its MIC is 64 µg/mL (≈ 254 µM).

For `CN(C)C(=O)c1cccc2nc3cccc(/C=C/C(C)(C)O)c3nc12`, which MIC (Staphylococcus aureus [1]) is on record?
The MIC was greater than 128 µg/mL.

For `N#Cc1cccc2nc3cccc(Br)c3nc12`, which MIC (Staphylococcus aureus [1]) is on record?
The MIC was greater than 128 µg/mL.

With `O=C(O)c1cccc2nc3cccc(F)c3nc12` as the compound, how does the MIC (Staphylococcus aureus [1]) read?
The MIC was 64 µg/mL (≈ 264 µM).

With `CN(C)C(=O)c1cccc2nc3cccc(Br)c3nc12` as the compound, how does the MIC (Staphylococcus aureus [1]) read?
The MIC was greater than 128 µg/mL.

For `O=C(O)c1cccc2nc3ccccc3nc12` [PHENAZINE-1-CARBOXYLIC ACID], which MIC (Staphylococcus aureus [2]) is on record?
The MIC was 64 µg/mL (≈ 285 µM).

With `CS(=O)(=O)NC(=O)c1cccc2nc3cccc(Br)c3nc12` as the compound, how does the MIC (Staphylococcus aureus [1]) read?
Its MIC is 4 µg/mL (≈ 10.5 µM).

And the IC50 (HaCaT)?
The IC50 was 118 µM.

For `Cc1cccc2nc3cccc(C(=O)O)c3nc12`, which MIC (Staphylococcus aureus [1]) is on record?
Its MIC is 32 µg/mL (≈ 134 µM).

With `CN(C)C(=O)c1cccc2nc3c(/C=C/C(C)(C)O)cccc3nc12` as the compound, how does the MIC (Staphylococcus aureus [1]) read?
Its MIC is greater than 128 µg/mL.

What about the Activity (Equus caballus) of the same compound?
The Activity was “Active”.

With `COC(=O)c1cccc2nc3c(/C=C/C(C)(C)O)cccc3nc12` as the compound, how does the MIC (Staphylococcus aureus [1]) read?
The MIC was 128 µg/mL (≈ 397 µM).

For `CC(C)(O)CCc1cccc2nc3cccc(C(=O)O)c3nc12`, which MIC (Staphylococcus aureus [1]) is on record?
The MIC was 64 µg/mL (≈ 206 µM).

For `COC(=O)c1cccc2nc3cccc(Br)c3nc12`, which MIC (Staphylococcus aureus [1]) is on record?
The MIC was 128 µg/mL (≈ 404 µM).

For `COC(=O)c1cccc2nc3c(Br)cccc3nc12`, which MIC (Staphylococcus aureus [1]) is on record?
Its MIC is greater than 128 µg/mL.

With `O=C(O)c1cccc2nc3c(Br)cccc3nc12` as the compound, how does the MIC (Staphylococcus aureus [1]) read?
Its MIC is 128 µg/mL (≈ 422 µM).

With `COC(=O)c1cccc2nc3cccc(/C=C/C(C)(C)O)c3nc12` as the compound, how does the MIC (Staphylococcus aureus [1]) read?
Its MIC is 128 µg/mL (≈ 397 µM).

With `CC(C)(O)/C=C/c1cccc2nc3cccc(C#N)c3nc12` as the compound, how does the MIC (Staphylococcus aureus [1]) read?
Its MIC is 128 µg/mL (≈ 442 µM).

Which MIC (Staphylococcus aureus [1]) does the source give for `NC(=O)c1cccc2nc3cccc(F)c3nc12` here?
Its MIC is greater than 128 µg/mL.

For `O=C(O)c1cccc2nc3cc(Br)ccc3nc12`, which MIC (Staphylococcus aureus [1]) is on record?
Its MIC is 64 µg/mL (≈ 211 µM).

For `CS(=O)(=O)NC(=O)c1cccc2nc3cccc(Cl)c3nc12`, which MIC (Staphylococcus aureus [1]) is on record?
The MIC was 2 µg/mL (≈ 5.96 µM).

What about the Activity (Equus caballus) of the same compound?
Its Activity is “Active”.

And the Activity (Staphylococcus aureus [3])?
The Activity was “Active”.

What about the Activity [4] of the same compound?
Its Activity is “inactive”.

And the IC50 (HaCaT)?
The IC50 was 193 µM.

And the Activity (Staphylococcus aureus [5])?
Its Activity is “inactive”.

What about the Activity [6] of the same compound?
Its Activity is “inactive”.

And the Activity (Staphylococcus aureus [7])?
The Activity was “inactive”.
